Screening data: PubChem BioAssay, several laboratories
MDM2 E3 inh – inhibitors of human Mdm2 E3 ubiquitin ligase | Q00987 | cell-based MDM2 ubiquitination luciferase reporter, 2 h; 0 = plate control, 100 = twice control, blank-subtracted | signal enhancement, % at 5 µM | 210,000 compounds, 0.11% hits;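 active means signal enhancement of 30% or more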;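 further: luminescence tracks abundance of the self-degrading MDM2-luciferase fusion protein; higher signal means inhibition of MDM2 E3 ligase activity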
Target sequence (Q00987 whole entry, looked up, the tested form may be a part): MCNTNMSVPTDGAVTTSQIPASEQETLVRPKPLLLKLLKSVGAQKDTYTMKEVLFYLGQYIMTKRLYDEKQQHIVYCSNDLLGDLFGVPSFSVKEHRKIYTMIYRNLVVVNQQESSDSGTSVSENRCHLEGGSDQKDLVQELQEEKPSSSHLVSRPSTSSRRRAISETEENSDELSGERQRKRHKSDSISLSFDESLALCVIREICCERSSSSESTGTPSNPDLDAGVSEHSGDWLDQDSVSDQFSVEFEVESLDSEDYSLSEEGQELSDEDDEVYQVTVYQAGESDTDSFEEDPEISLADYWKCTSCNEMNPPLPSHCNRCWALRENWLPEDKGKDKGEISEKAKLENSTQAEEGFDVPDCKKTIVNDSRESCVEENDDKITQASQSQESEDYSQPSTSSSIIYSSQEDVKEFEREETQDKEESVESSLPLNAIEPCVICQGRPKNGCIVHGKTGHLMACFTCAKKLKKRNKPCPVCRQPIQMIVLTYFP
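Material: stable MDM2–luciferase fusion reporter cells / Quantity: 2000 cells/well / Dosing: single 5 µM compound dose, 0.2% final DMSO / Buffer or medium: DMEM / Schedule: 4 h cell settling then 2 h compound exposure, 37 °C / Detection: luminescence with SteadyLite reagent, 15 min at room temperature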
S1P4 antagonist – antagonists of human S1P4 receptor | inhibition, % at 4.98 µM | 220,000 compounds, 0.26% hits | O95977 | S1P4-expressing cells, antagonist mode, reporter read-out | AID 1510; in the data active means inhibition above about 29%;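 further: 0% = wells stimulated with agonist and 100% = vehicle wells without agonist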
Biofilm kill mix – mixture kills Candida albicans biofilm cells | inhibition, % at 7.6 µM | 120,000 compounds, 0.02% hits | C. albicans biofilm persisters + clotrimazole, fluorescence viability; primary screen in compound mixtures of four per well;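 further: compounds exposed to preformed 24 h biofilms for 48 h; 0% = untreated biofilm control and 100% = clotrimazole plus chlorhexidine kill blank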
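System: C. albicans CAF4-2 wild-type biofilms; Medium: RPMI/MOPS medium, pH 7.0; Reagent: Clotrimazole, 50 µg/mL; Times: biofilm formation 24 h, compound exposure 48 h, 37 °C; Detection: 2-h Alamar Blue fluorescence, 535/590 nm excitation/emission; Evaluation: percent inhibition of biofilm viability.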
S1P4 agonist – activates the human S1P4 receptor | S1P4-expressing cell line, agonist reporter assay | activation, % at 4.98 µM | 220,000 compounds, 0.35% hits; in the data active means activation above about 11%;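 further: 0% = DMSO vehicle and 100% = reference agonist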
S1P3 antag – blocks the human S1P3 receptor. AID 485. inhibition, % at 4.98 µM. Q99500. CHO S1P3 NFAT-BLA reporter, FRET fluorescence, antagonist mode. 170,000 compounds, 0.27% hits;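 active means inhibition above the plate cutoff, the mean inhibition of test wells on that plate plus 3 SD, cut at about 28% in these data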;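 further: cells challenged with S1P at its EC80 of 0.8 µM; blue over green emission ratio from cleaved BLA substrate after 4 h stimulation; 0% = S1P-stimulated wells and 100% = unstimulated DMSO-only wells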
S1P4 antag conf – confirmation of human S1P4 receptor antagonists; S1P4-expressing cell line, antagonist mode, reporter read-out; 520 compounds, 71% hits; shares compounds with S1P4 antagonist; inhibition, % at 4.98 µM; in the data active means inhibition above about 30%
S1P1 antag – human S1P1 antagonism as S1P4 antagonist counter-screen. shares compounds with S1P4 antagonist. cell-based S1P1 antagonist counterscreen, inhibition. inhibition, % at 4.98 µM. 520 compounds, 37% hits; in the data active means inhibition above about 40%;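 further: receptor stimulated with S1P near its EC80; 0% = agonist stimulated wells and 100% = vehicle only wells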
* hit, by the source's call. Hits are enriched below; roughly 0.9% of the tested compounds scored in any of these assays.

For CCOC(=O)NNC(=S)Nc1c(C)n(C)n(-c2ccccc2)c1=O the results were MDM2 E3 inh 11.7, S1P4 antagonist -6.9, Biofilm kill mix 17.6, S1P4 agonist 0.0 and S1P3 antag -0.8.
Screening CCc1nn(-c2ccccc2)c(=S)c2ccccc12 returned MDM2 E3 inh -13.9, S1P4 antagonist -2.0, Biofilm kill mix 12.4, S1P4 agonist -1.1 and S1P3 antag -10.8.
Screening CC(C)N1CCC2(CC1)Oc1ccc(Br)cc1C1CC(c3cccnc3)=NN12 (centres undefined) returned S1P4 antagonist 32.0*, Biofilm kill mix 17.4, S1P4 agonist 0.4, S1P3 antag 3.5, S1P4 antag conf 19.0 and S1P1 antag 32.0.
`O=[N+]([O-])c1cccnc1NCCc1ccccc1` gave MDM2 E3 inh -9.3, S1P4 antagonist -7.6, Biofilm kill mix 11.3, S1P4 agonist 1.3 and S1P3 antag 9.1.
Cc1ccc(NC(=O)C(=O)NCC2CCCO2)cc1 (centres undefined) was read as MDM2 E3 inh -26.9, S1P4 antagonist 78.8*, Biofilm kill mix 4.5, S1P4 agonist -1.7, S1P3 antag -20.5, S1P4 antag conf -7.8 and S1P1 antag -11.5.
Screening COc1cc(CNCCO)cc(Cl)c1OCc1ccc(Cl)cc1Cl returned MDM2 E3 inh -2.7, S1P4 antagonist 31.1*, Biofilm kill mix 5.5, S1P4 agonist 4.3, S1P3 antag -15.0, S1P4 antag conf 50.6* and S1P1 antag 64.0*.
Screening CCOC(=O)c1nnn(-c2nonc2N)c1CSc1ccccc1 returned MDM2 E3 inh -13.9, S1P4 antagonist -23.4 and S1P4 agonist 1.6.
For O=C1CN(c2ccc(Cl)cc2)C2(CCCCC2)S1 the results were MDM2 E3 inh -1.2, S1P4 antagonist -2.5, Biofilm kill mix 6.8, S1P4 agonist 2.3 and S1P3 antag -9.0.
Screening O=C(Cn1cnc2c(cnn2-c2ccccc2)c1=O)OCc1ccccc1 returned MDM2 E3 inh -12.4, S1P4 antagonist -14.8, S1P4 agonist -1.5 and S1P3 antag -4.5.
`COC(=O)COc1ccc(S(=O)(=O)N2CCN(c3ccccc3F)CC2)cc1C` gave MDM2 E3 inh -9.3, S1P4 antagonist 34.6*, S1P4 agonist 0.1, S1P3 antag -37.4, S1P4 antag conf 14.0 and S1P1 antag -9.1.
`COc1ccccc1C(=O)c1cc2ccc(O)cc2oc1=O` gave MDM2 E3 inh -13.4, S1P4 antagonist -19.5, Biofilm kill mix 6.9, S1P4 agonist 2.5 and S1P3 antag -2.2.
CCC(CC)C(=O)NCCCCc1ccccc1 was read as MDM2 E3 inh -2.0, S1P4 antagonist 4.2, Biofilm kill mix 9.9, S1P4 agonist -0.2 and S1P3 antag 3.4.
Screening COc1ccc2c(c1)c(/C=N/Nc1nc3ccccc3[nH]1)c(C)n2C returned MDM2 E3 inh -20.4, S1P4 antagonist 32.0*, Biofilm kill mix 2.7, S1P4 agonist 0.7, S1P3 antag 11.1, S1P4 antag conf 23.2 and S1P1 antag -0.9.
Screening C/C(CC(C)(C)C1CCCCC1)=N\NC(N)=S returned MDM2 E3 inh -11.0, S1P4 antagonist 47.7*, S1P4 agonist -0.8, S1P4 antag conf 66.7* and S1P1 antag -11.1.
Screening CN1CC(=O)N(CC(=O)Nc2ccc3c(c2)CCC3)C1=O returned MDM2 E3 inh -12.2, S1P4 antagonist 1.1, Biofilm kill mix 5.3, S1P4 agonist 1.1 and S1P3 antag -20.5.
For Cc1cc(C)cc(NC(=O)c2ccc([N+](=O)[O-])o2)c1 the results were MDM2 E3 inh -25.0, S1P4 antagonist 62.7*, Biofilm kill mix 7.2, S1P4 agonist -2.5, S1P3 antag 3.3, S1P4 antag conf 88.6* and S1P1 antag 3.6.
Screening Cc1ccc2nc(SCc3nnc(-c4ccccc4Br)o3)[nH]c2c1 returned MDM2 E3 inh -10.4, S1P4 antagonist -18.5 and S1P4 agonist -0.2.
For N#C/C(=C\c1ccccn1)c1nc2ccccc2s1 the results were MDM2 E3 inh -43.5, S1P4 antagonist 74.2*, Biofilm kill mix -5.1, S1P4 agonist -0.5, S1P3 antag -3.8, S1P4 antag conf 35.6* and S1P1 antag 43.0*.
